Key:
[1] = system: Human immunodeficiency virus 1; assay: Antiviral activity against ritonavir-resistant HIV1 in MT4 cells assessed as inhibition of p24 Gag protein expression by MTT assay; assay type: functional, organism-based; details: Human immunodeficiency virus 1, MT4
Procedure, shortened: (§1)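 MT-4 cells (10^5/ml) infected with 100 TCID50s of wild-type or PI-resistant NL4-3 virus and incubated at 37°C with or without graded drug concentrations. On day 7, supernatant p24 Gag was measured by chemiluminescent enzyme immunoassay. […] Assays were run in duplicate or triplicate.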

[2] = system: Human immunodeficiency virus 1; assay: Antiviral activity against idinavir-resistant HIV1 in MT4 cells assessed as inhibition of p24 Gag protein expression by MTT assay; assay type: functional, organism-based; details: Human immunodeficiency virus 1, MT4; procedure, shortened: as §1
[3] = system: Human immunodeficiency virus 1; assay: Antiviral activity against nelfinavir-resistant HIV1 in MT4 cells assessed as inhibition of p24 Gag protein expression by MTT assay; assay type: functional, organism-based; details: Human immunodeficiency virus 1, MT4; procedure, shortened: as §1
[4] = system: Human immunodeficiency virus 1; assay: Antiviral activity against atazanavir-resistant HIV1 in MT4 cells assessed as inhibition of p24 Gag protein expression by MTT assay; assay type: functional, organism-based; details: Human immunodeficiency virus 1, MT4; procedure, shortened: as §1
[5] = system: Human immunodeficiency virus 1; assay: Antiviral activity against lopinavir-resistant HIV1 in MT4 cells assessed as inhibition of p24 Gag protein expression by MTT assay; assay type: functional, organism-based; details: Human immunodeficiency virus 1, MT4; procedure, shortened: as §1
[6] = system: Human immunodeficiency virus 1; assay: Antiviral activity against amprenavir-resistant HIV1 in MT4 cells assessed as inhibition of p24 Gag protein expression by MTT assay; assay type: functional, organism-based; details: Human immunodeficiency virus 1, MT4; procedure, shortened: as §1
[7] = system: Human immunodeficiency virus 1; assay: Antiviral activity against HIV1 GRL98065p20 in MT4 cells assessed as inhibition of p24 Gag protein expression by MTT assay; assay type: functional, organism-based; details: Human immunodeficiency virus 1, MT4; procedure, shortened: as §1
[8] = system: Human immunodeficiency virus 1; assay: Antiviral activity against HIV1 GRL98065p30 in MT4 cells assessed as inhibition of p24 Gag protein expression by MTT assay; assay type: functional, organism-based; details: Human immunodeficiency virus 1, MT4; procedure, shortened: as §1
[9] = system: Human immunodeficiency virus 1; assay: Antiviral activity against HIV1 GRL98065p40 in MT4 cells assessed as inhibition of p24 Gag protein expression by MTT assay; assay type: functional, organism-based; details: Human immunodeficiency virus 1, MT4; procedure, shortened: as §1
[10] = system: Human immunodeficiency virus 1; assay: Antiviral activity against wild type HIV1 ERS104prc X4 in phytohemagglutininin-activated PBMCs assessed as inhibition of p24 Gag protein expression by MTT assay; assay type: functional, organism-based
Procedure, shortened: (§2)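 PHA-activated PBMCs (10^6/ml) infected with 50 TCID50s of each isolate and cultured with or without drug in 10-fold serial dilutions. The read-out was supernatant p24 Gag by chemiluminescent enzyme immunoassay. Assays were run in duplicate or triplicate, with one donor per experiment and three donors in total.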

[11] = system: Human immunodeficiency virus 1; assay: Antiviral activity against HIV1 MDR/TM X4 in phytohemagglutininin-activated PBMCs assessed as inhibition of p24 Gag protein expression by MTT assay; assay type: functional, organism-based
Procedure, shortened: (§3)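 PHA-activated PBMCs (10^6/ml) infected with 50 TCID50s of each isolate and cultured with or without drug in 10-fold serial dilutions. The read-out was supernatant p24 Gag by chemiluminescent enzyme immunoassay. […] Assays were run in duplicate or triplicate, with one donor per experiment and three donors in total.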

[12] = system: Human immunodeficiency virus 1; assay: Antiviral activity against HIV1 MDR/MM R5 in phytohemagglutininin-activated PBMCs assessed as inhibition of p24 Gag protein expression by MTT assay; assay type: functional, organism-based; procedure, shortened: as §3
[13] = system: Human immunodeficiency virus 1; assay: Antiviral activity against HIV1 MDR/JSL R5 in phytohemagglutininin-activated PBMCs assessed as inhibition of p24 Gag protein expression by MTT assay; assay type: functional, organism-based; procedure, shortened: as §3
[14] = system: Human immunodeficiency virus 1; assay: Antiviral activity against HIV1 MDR/B X4 in phytohemagglutininin-activated PBMCs assessed as inhibition of p24 Gag protein expression by MTT assay; assay type: functional, organism-based; procedure, shortened: as §3
[15] = system: Human immunodeficiency virus 1; assay: Antiviral activity against HIV1 MDR/C X4 in phytohemagglutininin-activated PBMCs assessed as inhibition of p24 Gag protein expression by MTT assay; assay type: functional, organism-based; procedure, shortened: as §3
[16] = system: Human immunodeficiency virus 1; assay: Antiviral activity against HIV1 MDR/G X4 in phytohemagglutininin-activated PBMCs assessed as inhibition of p24 Gag protein expression by MTT assay; assay type: functional, organism-based; procedure, shortened: as §2
[17] = system: Human immunodeficiency virus 1; assay: Antiviral activity against HIV1 92UG029 X4 subtype A in phytohemagglutininin-activated PBMCs assessed as inhibition of p24 Gag protein expression by MTT assay; assay type: functional, organism-based; procedure, shortened: as §3
[18] = system: Human immunodeficiency virus 1; assay: Antiviral activity against HIV1 92UG037 subtype A R5 in phytohemagglutininin-activated PBMCs assessed as inhibition of p24 Gag protein expression by MTT assay; assay type: functional, organism-based; procedure, shortened: as §3
[19] = system: Human immunodeficiency virus 1; assay: Antiviral activity against HIV1 BaL R5 subtype B in phytohemagglutininin-activated PBMCs assessed as inhibition of p24 Gag protein expression by MTT assay; assay type: functional, organism-based; procedure, shortened: as §2
[20] = system: Human immunodeficiency virus 1; assay: Antiviral activity against HIV1 97ZA003 R5 subtype C in phytohemagglutininin-activated PBMCs assessed as inhibition of p24 Gag protein expression by MTT assay; assay type: functional, organism-based; procedure, shortened: as §3
[21] = system: Human immunodeficiency virus 1; assay: Antiviral activity against HIV1 92TH019 R5 subtype E in phytohemagglutininin-activated PBMCs assessed as inhibition of p24 Gag protein expression by MTT assay; assay type: functional, organism-based; procedure, shortened: as §3
[22] = system: Human immunodeficiency virus 1; assay: Antiviral activity against saquinavir-resistant HIV1 in MT4 cells assessed as inhibition of p24 Gag protein expression by MTT assay; assay type: functional, organism-based; details: Human immunodeficiency virus 1, MT4; procedure, shortened: as §1
[23] = system: Human immunodeficiency virus 1; assay: Antiviral activity against HIV1 LAI in MT2 cells assessed as inhibition of p24 Gag protein expression by MTT assay; assay type: functional, organism-based; details: Human immunodeficiency virus 1, LAI
Procedure, shortened: (§4)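 MT-2 cells (2 × 10^4/ml) were infected with 100 TCID50s of the HIV-1LAI, HIV-2EHO or HIV-2ROD strain. They were cultured with serial drug concentrations at 37°C for 7 days. MTT was then added for 4 h at 37°C, formazan was dissolved in acidified isopropanol with 4% Triton X-100, and optical density was read. EC50 is the mean of three independent experiments, each run in duplicate.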

[24] = system: Human immunodeficiency virus 2; assay: Antiviral activity against HIV2 EHO in MT2 cells assessed as inhibition of p24 Gag protein expression by MTT assay; assay type: functional, organism-based; details: Human immunodeficiency virus 2, EHO; procedure, shortened: as §4
[25] = system: Human immunodeficiency virus 2; assay: Antiviral activity against HIV2 ROD in MT2 cells assessed as inhibition of p24 Gag protein expression by MTT assay; assay type: functional, organism-based; details: Human immunodeficiency virus 2, ROD; procedure, shortened: as §4
[26] = Cytotoxicity against human MT2 cells assessed as inhibition of p24 Gag protein expression by MTT assay; assay type: cell-based
[27] = system: Human immunodeficiency virus 1; assay: Antiviral activity against HIV1 NL4-3 in MT4 cells by MTT assay; assay type: functional, organism-based; details: Human immunodeficiency virus 1, NL4-3, MT4

Compound	EC50 [1]	EC50 [2]	EC50 [3]	EC50 [4]	EC50 [5]	EC50 [6]	EC50 [7]	EC50 [8]	EC50 [9]	EC50 [10]	EC50 [11]	EC50 [12]	EC50 [13]	EC50 [14]	EC50 [15]	EC50 [16]	EC50 [17]	EC50 [18]	EC50 [19]	EC50 [20]	also measured
CC(C)CN(C[C@@H](O)[C@H](Cc1ccccc1)NC(=O)O[C@H]1CO[C@H]2OCC[C@H]21)S(=O)(=O)c1ccc2c(c1)OCO2	2.5 nM	3.7 nM	2.4 nM	1.5 nM	7.5 nM	32 nM	3.8 nM	8 nM	180 nM	0.5 nM	3.2 nM	3.8 nM	6 nM	3.9 nM	2.7 nM	3.4 nM	0.5 nM	0.4 nM	0.2 nM	0.5 nM	EC50 [21]: 0.3 nM; EC50 [22]: 6 nM; EC50 [23]: 0.5 nM; EC50 [24]: 3.2 nM; EC50 [25]: 4.5 nM; CC50 [26]: 35.7 µM; EC50 [27]: 0.3 nM
COC(=O)N[C@H](C(=O)N[C@@H](Cc1ccccc1)[C@@H](O)CN(Cc1ccc(-c2ccccn2)cc1)NC(=O)[C@@H](NC(=O)OC)C(C)(C)C)C(C)(C)C [ATAZANAVIR]	18 nM	60 nM	21 nM	330 nM	40 nM	3 nM	6 nM	8 nM	11 nM	3.8 nM	38 nM	45 nM	540 nM	250 nM	21 nM	32 nM	6 nM	2.5 nM	1.3 nM	3.4 nM	EC50 [21]: 2.7 nM; EC50 [22]: 326 nM; EC50 [23]: 4.8 nM; EC50 [24]: 5 nM; EC50 [25]: 13 nM; CC50 [26]: 27.6 µM; EC50 [27]: 4.2 nM

Reference: ChEMBL document CHEMBL1143812, “A novel bis-tetrahydrofuranylurethane-containing nonpeptidic protease inhibitor (PI), GRL-98065, is potent against multiple-PI-resistant human immunodeficiency virus in vitro” (Antimicrob Agents Chemother, 2007)
